What all share (type): functional
For assay [1], the species on record is Oryctolagus cuniculus. The assay can be described thus: Tested for effective refractory period measured at a pacing rate of 1 Hz in vitro with rabbit heart tissue preparations. The procedure, abridged: (§1)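 Isolated rabbit heart tissues, all from one heart, each its own baseline; 2 h equilibration, perfusate changed every 15 min, basal stimulation 2 Hz between measurements. Exposed to 10^-7, 10^-6 and 10^-5 M drug, 15 min each; values reported at 10^-5 M as percent change from baseline. Drug solutions prepared daily in glass-distilled water. Force and rate recorded on polygraph.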

The species entered for assay [2] is Oryctolagus cuniculus. Nature of the assay: Tested for effective refractory period measured at a pacing rate of 3 Hz in vitro with rabbit heart tissue preparations. Also noted: unit: %. The procedure, abridged:
as §1

For assay [3], the species on record is Oryctolagus cuniculus. Nature of the assay: Tested for conduction time measured at a pacing rate of 3 Hz in vitro with rabbit heart tissue preparations. The procedure, abridged:
as §1

The species entered for assay [4] is Oryctolagus cuniculus. Nature of the assay: Tested for force of contraction measured in mg at a pacing rate of 2 Hz in vitro with rabbit heart tissue preparations. The procedure, abridged:
as §1

The species entered for assay [5] is Oryctolagus cuniculus. The assay can be described thus: Tested for conduction time measured at a pacing rate of 1 Hz in vitro with rabbit heart tissue preparations. The procedure, abridged: as §1
For assay [6], the species on record is Oryctolagus cuniculus. Nature of the assay: Tested for rate automaticity measured in beats per minute from unpaced right atria of rabbit heart. The procedure, abridged: as §1

Molecules are shown by their SMILES.

The compound `CCCCCCCN(CC)CCC(O)c1ccc(NS(C)(=O)=O)cc1` (stereo not drawn) registered an ERP1 in assay [1] of 37.5. For the same compound, in assay [2], the ERP3 was 39.3. The compound further returned a CT3 in assay [3] of 40.3. In assay [4], this compound had an FOC of -23. Moreover, the CT1 in assay [5] stood at 15.7. For the same compound, the Rate in assay [6] was -35.

Take `CCCCCCCCCCN(CC)CCCC(O)c1ccc(NS(C)(=O)=O)cc1` (stereo not drawn): the ERP1 in assay [1] is on record as 11.8. Also, in assay [2], the ERP3 stood at 16.1. The CT3 in assay [3] was found to be 74.3. This compound showed an FOC in assay [4] of -23.1. For the same compound, the CT1 in assay [5] is 63.2. The same compound returned a Rate in assay [6] of -11.

`CS(=O)(=O)Nc1ccc(C(O)CCCN2CCCCCCC2)cc1` (stereo not drawn) returned an ERP1 in assay [1] of 21.4. The compound also showed an ERP3 in assay [2] of 23.5. The same compound had a CT3 in assay [3] of -4.7. For the same compound, the FOC in assay [4] is -5.6. Further, in assay [5], the CT1 is recorded as -4.5. In addition, the Rate in assay [6] is listed as -10.

In assay [1], `CCCCCCCNCCCC(O)c1ccc(NS(C)(=O)=O)cc1` (stereo not drawn) had an ERP1 of 0.4. In addition, in assay [2], the ERP3 turned out to be 6.8. In addition, the CT3 in assay [3] stood at 8.3. Besides, the FOC in assay [4] is listed as -12.1. Further, the CT1 in assay [5] is -7.4. In assay [6], this compound returned a Rate of -25.

For the compound `CCCCCCCN(CC)CC(O)c1ccc(NS(C)(=O)=O)cc1` (stereo not drawn), the ERP1 in assay [1] worked out at 22.9. In addition, in assay [2], the ERP3 is recorded as 26.2. The compound also gave an FOC in assay [4] of -7. The compound further came in with a CT1 in assay [5] of 10.2. The Rate in assay [6] was -38.

In assay [1], `CCCCCCCN(CC)CCCC(=O)c1ccc(NS(C)(=O)=O)cc1` yielded an ERP1 of 6.6. Further, the ERP3 in assay [2] is given as 9.4. The same compound registered a CT3 in assay [3] of 0.6. In addition, in assay [4], the FOC was -6.7. The compound further returned a CT1 in assay [5] of -2.7. The Rate in assay [6] is -21.

Turning to `CCCCCN(CC)CCCC(O)c1ccc(NS(C)(=O)=O)cc1` (stereo not drawn), the ERP1 in assay [1] is reported as 20.8. Also, the ERP3 in assay [2] came to 11.6. Further, in assay [3], the CT3 came out at 11.9. In assay [4], this compound came in with an FOC of 17.1. This compound also returned a CT1 in assay [5] of 8.6. The Rate in assay [6] is on record as -20.

The compound `CS(=O)(=O)Nc1ccc(C(O)CCCN2CCCCCC2)cc1` (stereo not drawn) yielded an ERP1 in assay [1] of 17.1. The ERP3 in assay [2] was determined as 18.3. The CT3 in assay [3] is 0.2. Besides, the FOC in assay [4] is on record as 3.4. The CT1 in assay [5] stood at 1. The compound further gave a Rate in assay [6] of -11.

In assay [1], `CCCCCCC[N+](CC)(CC)CCCCc1ccc(Cl)cc1.O=P([O-])(O)O` [CLOFILIUM PHOSPHATE] returned an ERP1 of 3. The compound further gave an ERP3 in assay [2] of 3.4. This compound also registered a CT3 in assay [3] of -1.4. In assay [4], the FOC is reported as -10. Further, in assay [5], the CT1 is 0. The compound further yielded a Rate in assay [6] of -22.

In assay [1], `CCCCCCN(CC)CCCC(O)c1ccc(NS(C)(=O)=O)cc1` (stereo not drawn) returned an ERP1 of 12.1. Also, in assay [2], the ERP3 amounted to 7.8. The CT3 in assay [3] is 0. The compound also gave an FOC in assay [4] of -10.9. This compound gave a CT1 in assay [5] of -6.5. Besides, in assay [6], the Rate is recorded as -16.

In turn, `CC1CCN(CCCC(O)c2ccc(NS(C)(=O)=O)cc2)CC1` (stereo not drawn) showed an ERP1 in assay [1] of 4.5. For the same compound, the ERP3 in assay [2] is 10.5. For the same compound, the CT3 in assay [3] is -6.5. The FOC in assay [4] is recorded as -1. The compound further came in with a CT1 in assay [5] of -2.

Consider `CCCCCCCN(C)CCCC(O)c1ccc(NS(C)(=O)=O)cc1` (stereo not drawn), for which the ERP1 in assay [1] turned out to be 16.5. The same compound came in with an ERP3 in assay [2] of 17.2. This compound also showed a CT3 in assay [3] of 70. In addition, in assay [4], the FOC was found to be 8.5. The same compound came in with a CT1 in assay [5] of 13. Moreover, the Rate in assay [6] is reported as -34.

The compound `CCCCCCCN(CC)CCCC(O)c1cccc(NS(C)(=O)=O)c1` (stereo not drawn) returned an ERP1 in assay [1] of 25.2. Besides, in assay [2], the ERP3 was determined as 19. This compound returned a CT3 in assay [3] of 54. In assay [4], this compound came in with an FOC of -15. In addition, the CT1 in assay [5] came out at 21.3. For the same compound, in assay [6], the Rate is on record as -16.

As for `CCCCCCCCN(CC)CCCC(O)c1ccc(NS(C)(=O)=O)cc1` (stereo not drawn), the ERP1 in assay [1] is 5.3. For the same compound, the ERP3 in assay [2] was 4.3. The same compound showed a CT3 in assay [3] of 29.8. In assay [4], this compound had an FOC of 0.7. In addition, the CT1 in assay [5] came to 17.3. The same compound yielded a Rate in assay [6] of -28.

`CCCCCCCN(CC)CCCCc1ccc(NS(C)(=O)=O)cc1` displayed an ERP1 in assay [1] of 28.3. Also, the ERP3 in assay [2] amounted to 19.2. Also, the CT3 in assay [3] came to 140. This compound displayed an FOC in assay [4] of -24.2. This compound returned a CT1 in assay [5] of 67.2. This compound yielded a Rate in assay [6] of -27.

In the case of `CCCCCCCN(CC)CCCC(O)c1ccc(Cl)cc1.Cl` (stereo not drawn), the ERP1 in assay [1] is given as 10.5. Besides, in assay [2], the ERP3 was found to be 14. Further, in assay [4], the FOC is -21. In assay [5], the CT1 turned out to be 4. The Rate in assay [6] is -12.

Values taken from ChEMBL document CHEMBL1125736, “N-[(omega-amino-1-hydroxyalkyl)phenyl]methanesulfonamide derivatives with class III antiarrhythmic activity” (1991).
